From PubChem
Granule exo inh: blocks lytic granule exocytosis | TALL-104 LAMP-1 surface exposure, flow cytometry; cells stimulated with thapsigargin and PMA | 0.66% of 360,000 active | inhibition, % at 10 µM | AID 651702;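 active = inhibition above about 55%, limit read from the data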
rCAG RNA binder: binds r(CAG) RNA repeats. 1.3% of 370,000 active. inhibition, % at 3 µM. r(CAG) RNA repeat, TO-PRO-1 dye displacement fluorescence. AID 651821;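 active = inhibition above the plate cutoff, the mean of all test compounds on that plate plus 3 SD, cut at about 35% in these data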;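 also: 0% = DMSO alone and 100% = 100 µM mitoxantrone as full dye displacement; higher means more dye released from RNA so lower well fluorescence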
MPTP inh: blocks calcium-induced mitochondrial swelling | isolated mouse mitochondria, Ca2+ swelling absorbance, 30 min | inhibition, % at 10 µM | 1.4% of 360,000 active | AID 602449;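 active = inhibition of 50% or more, scaled per plate between neutral and stimulator controls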;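 also: 0% = DMSO wells given calcium and 100% = 1 mM EGTA wells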
V-ATPase pHluor: alters yeast V-ATPase proton transport; response, % at 10 µM; 0.37% of 350,000 active; S. cerevisiae, pHLuorin cytosolic pH fluorescence; in the data active = response mostly above about 7.3%, no sharp cut-off; inactive = mostly below about 5.4%; also: actives read high
T cell HTS: T cell immune modulators affecting CD8 T cell-vesicle binding; 2C CD8+ T cell-vesicle binding, flow cytometry; active compounds read low; response (vesicle binding), % at 7 µM; 0.068% of 330,000 active;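 active = response, share of CD8 T cells binding vesicles, and their 90th percentile fluorescence all below set limits, cut at about 80% in these data, passing the limit was not always enough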;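 also: values below 100% mean blocked vesicle binding to the CD8+ T cells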
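Test system: purified 2C TCR transgenic mouse naive CD8+ T cells. Probe or stimulus: QL9-peptide-loaded Drosophila micro-vesicles bearing Ld, ICAM-1 and B7-1. Incubation: binding step 1.5 h, 37 °C, antibody labelling 20 min, ice. Measured by: flow cytometry of vesicle-bound cells.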
B2AR ag: human beta-2 adrenergic receptor agonism by FAP | 0.43% of 340,000 active | Am2.2-beta2AR cells, FAP receptor internalization, flow cytometry | response, % (test concentration not listed) | AID 504454 | P07550;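 active = response above a set limit, near 3 SD of response in nonfluorescent compounds, cut at about 42% in these data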
Target sequence (P07550 whole entry, looked up): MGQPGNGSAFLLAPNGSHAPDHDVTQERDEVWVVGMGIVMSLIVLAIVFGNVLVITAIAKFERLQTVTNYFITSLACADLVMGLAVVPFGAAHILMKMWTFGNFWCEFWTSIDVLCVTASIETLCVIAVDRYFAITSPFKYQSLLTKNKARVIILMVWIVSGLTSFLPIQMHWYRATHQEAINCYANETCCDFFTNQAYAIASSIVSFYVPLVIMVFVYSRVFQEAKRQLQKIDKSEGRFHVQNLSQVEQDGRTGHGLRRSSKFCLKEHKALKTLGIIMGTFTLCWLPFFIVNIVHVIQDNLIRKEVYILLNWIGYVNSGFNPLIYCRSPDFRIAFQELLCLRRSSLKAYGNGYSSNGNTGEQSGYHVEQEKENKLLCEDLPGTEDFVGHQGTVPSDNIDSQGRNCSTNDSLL
* = called active by the depositor; i = inactive; . = no result given. Rows were chosen to be rich in hits. Some 3.8% of all compounds tested hit in one or more screens of this group.

SMILES	Granule exo inh	rCAG RNA binder	MPTP inh	V-ATPase pHluor	T cell HTS	B2AR ag
Cc1ccccc1C(=O)n1ccc2ccc(-c3ccc4ccn(Cc5ccc(C#N)cc5)c4c3)cc21	.	12	.	.	.	.
COc1ccc(/C=C(\CC(=O)O)c2nc3ccccc3s2)cc1O	-1	15	0	2	262	9
O=C(CCc1ccccc1)Nc1sc2c(c1C(=O)O)CCCC2	6	16	4	-3	136	-11
O=C(O)CCCNC(=O)OCc1ccccc1	2	-1	1	-2	220	64*
COC(=O)[C@]12C[C@H](CC(=O)N3CCC(c4ccccc4)CC3)C(=O)N(Cc3cccc4ccccc34)C1=C[C@H](C(C)C)O[C@@H]2C1CC1	.	7	.	.	.	.
CCOC(=O)C1=NN(C(=O)Nc2ccc(OC)cc2)C2C(=O)N(c3cccc(C(F)(F)F)c3)C(=O)C12 (stereo not drawn)	-7	54*	-5	-3	142	0
COc1ccc(-c2cc(-c3nc4ccccn4c3NCc3ccccc3)ccc2OC)cc1	-7	0	23	4	356	66*
COc1cc(C(=O)NC(=S)NC(C)C)cc(OC)c1OC	-5	-1	0	-1	232	78*
CCOC(=O)c1c(O)c2cc(Cl)ccc2n(CC)c1=O	2	0	1	-3	58*	2
COc1ccccc1CCn1cnc(-c2ccc(OC)c(OC)c2)c1CC(C)C	.	0	.	.	.	.
O=C(COc1ccccc1)NC(NC(=S)Nc1ccccc1C(=O)O)C(Cl)(Cl)Cl (stereo not drawn)	0	39*	3	-6	475	6
Cc1ccc(NC(=O)Nc2ccc(Cl)c(Cl)c2)nc1	-13	-3	-1	-3	42	1
CCOC(=O)CNC(=O)CSc1nnc(-c2cccs2)o1	.	1	.	.	.	.
CCN1CCN(c2cc(C)c3cc(NC(=O)c4cc(OC)cc(OC)c4)ccc3n2)CC1	11	4	1	0	377	14
N#Cc1c(-c2ccccc2)nc(SCC(=O)N2c3ccccc3Sc3ccccc32)[nH]c1=O	2	89*	33	1	223	7
CCOc1ccc(C2C(C#N)=C(N)SC(N)=C2C#N)cc1OCC	-2	20	6	5	185	-27
Cc1cc(-c2csc(NC(=O)c3ccc(C#N)cc3)n2)c(C)n1Cc1ccco1	2	59*	0	1	172	-2
O=C(CSc1nnc2ccc(-c3ccc(F)cc3)nn12)N1CCCC1	-5	3	1	20*	741	2
Cc1ccccc1C(=O)N[C@H](C(=O)N1CCC[C@H]1C(=O)NCc1ccccc1)c1ccccc1	.	0	.	.	.	.
CCc1ccc(-c2ccc(C(=O)O)cc2)nc1	-2	3	0	-1	33*	8
CCCC(=O)Nc1ccc(S(=O)(=O)N2CCC(c3nc4ccccc4[nH]3)CC2)cc1	6	4	-1	20*	142	-9
COC(=O)C1=C(C)N(Cc2ccco2)C(=O)/C1=C\c1ccc(N(C)C)cc1	-3	0	11	2	221	-2
Cc1ccc(C(=O)N/C(=C\c2ccc(-c3ccccc3[N+](=O)[O-])o2)C(=O)NCCCN2CCOCC2)cc1	91*	13	0	-4	180	2
Cc1cccc(NC(=O)CN2C(=O)N/C(=C\c3cccn3-c3cccc(C(=O)O)c3)C2=O)c1	0	33	2	-1	620	2
COc1ccc(C2=NCC(CSc3nccc(=O)[nH]3)S2)cc1 (stereo not drawn)	-2	6	0	-1	167	-3
SMILES	Granule exo inh	rCAG RNA binder	MPTP inh	V-ATPase pHluor	T cell HTS	B2AR ag
F[B-](F)(F)c1cncnc1	.	4	.	.	.	.
CSc1nncc(/C(C)=N\Nc2ccccc2C)n1	-3	3	-5	0	162	48*
CCOC(=O)c1sc(Nc2ccccc2Cl)nc1C	-1	-2	3	-3	363	7
C/C(=C\C(=O)OCC(=O)NCc1ccccc1)C(=O)OCC(=O)NCc1ccccc1	2	-1	0	0	192	-3
Cc1ccccc1CN1N=C(/C=C/c2ccccc2)CCC1=O	-4	-3	-1	0	386	48*
COc1cccc(/C=C2\N=C(C3CCCCC3)OC2=O)c1OC	60*	0	0	-2	406	-7
Cc1c(C(=O)NCCN2C(=O)S/C(=C\c3cccnc3)C2=O)cccc1[N+](=O)[O-]	3	7	1	0	19*	-2
Oc1c(N=Nc2ccc(F)cc2)ccc2ccccc12	-7	4	7	-1	226	5
COc1ccc(OC)c(NC(=O)Nc2c(O)ccc3ccccc23)c1	1	1	13	2	58	8
